Results pooled from the literature.
RPS6KA2 N-terminal kinase domain: Ribosomal protein S6 kinase alpha-2, N-terminal kinase domain (RPS6KA2, Homo sapiens, UniProt Q15349)
RPS6KA2: Ribosomal protein S6 kinase alpha-2 (RPS6KA2, Homo sapiens, UniProt Q15349)
RPS6KA2 C-terminal kinase domain: Ribosomal protein S6 kinase alpha-2, C-terminal kinase domain (RPS6KA2, Homo sapiens, UniProt Q15349)

With `COc1ccc2c(O[C@@H]3C[C@H]4C(=O)N[C@]5(C(=O)O)CC5/C=C\CCCCC[C@H](NC(=O)OC5CCCC5)C(=O)N4C3)cc(-c3csc(NC(=O)C(C)C)n3)nc2c1C` (stereo partly shown) the remaining binding was 100% (RPS6KA2 N-terminal kinase domain; cell-free assay, competition with immobilised ligand; 1 µM).
For `CC(C)(C)c1nc(-c2cccc(NS(=O)(=O)c3c(F)cccc3F)c2F)c(-c2ccnc(N)n2)s1`, the remaining activity was 81% (RPS6KA2; enzyme activity, inhibitor, radiometric; 1 µM).
`CNC(=O)c1ccc(Nc2ncc(C(F)(F)F)c(NCc3nccnc3N(C)S(C)(=O)=O)n2)cc1` has a remaining binding of 61% (RPS6KA2 C-terminal kinase domain; cell-free assay, competition with immobilised ligand; 0.1 µM).
For `CCN(CC)c1ccc(C2=NNC(=O)CC2C)cc1[N+](=O)[O-]` (stereo not shown), the remaining activity was 98% (RPS6KA2; enzyme activity, inhibitor; 10 µM).
`F[C@@H]1CCN(c2nccc(-c3cnn4ncccc34)n2)C1` has a remaining binding of 93% (RPS6KA2 N-terminal kinase domain; binding, competition with immobilised ligand; 1 µM).
The remaining binding of `Cn1cc(Cl)c2c(Oc3c(F)cc(Nc4cc(Cl)nc(N)n4)cc3F)ccnc21` is reported as 95% (RPS6KA2 N-terminal kinase domain; cell-free assay, competition with immobilised ligand; 0.1 µM).
The remaining binding of `CN(c1nccc(-c2cnn3ncccc23)n1)C1CC1` is reported as 99% (RPS6KA2 N-terminal kinase domain; binding, competition with immobilised ligand; 1 µM).
`O=C(NCCCC1CCCCC1)c1ccc(CNC(=O)c2cnn(-c3ccccc3)c2C(F)(F)F)cc1` has a remaining binding of 96% (RPS6KA2 C-terminal kinase domain; cell-free assay, competition with immobilised ligand; 0.1 µM).
`CNCc1ccc(-c2cc(-c3nc(-c4ccc(S(=O)(=O)C(C)C)cc4)cnc3N)on2)cc1` gave an inhibition of 49% (RPS6KA2; enzyme activity, inhibitor; 2 µM).
For `COc1cc2ncnc(Nc3ccc(Oc4ccccc4)c(C)c3C)c2cc1OC`, the inhibition was 2% (RPS6KA2; enzyme activity, inhibitor; 1 µM).
`O=C(O)[C@@H]1[C@@H](Cn2nnc3ccccc3c2=O)CC[C@H]1C(=O)c1ccc(OCCC2CCOCC2)cc1` has a remaining binding of 100% (RPS6KA2 C-terminal kinase domain; cell-free assay, competition with immobilised ligand; 1 µM).
`C[C@H]1CCN(c2nccc(-c3cnn4ncccc34)n2)C1` has a remaining binding of 100% (RPS6KA2 C-terminal kinase domain; binding, competition with immobilised ligand; 1 µM).
With `Cc1ccc(NC(=O)c2ccc(C)c(C(F)(F)F)c2)cc1C#Cc1nn(C2CCC(O)CC2)c2ncnc(N)c12` (stereo not shown) the remaining signal was 38% (RPS6KA2; cell-free assay; 10 µM).
`Cc1ccc(Nc2nccc(N(C)c3ccc4c(C)n(C)nc4c3)n2)cc1S(N)(=O)=O` has an inhibition of 64% (RPS6KA2; enzyme activity, inhibitor; 10 µM).
With `N[C@H]1CCN(c2nccc(-c3cnn4ncccc34)n2)C1` the remaining binding was 91% (RPS6KA2 C-terminal kinase domain; binding, competition with immobilised ligand; 1 µM).
For `Nc1ncnc2occ(-c3ccc(NC(=O)Nc4cc(C(F)(F)F)ccc4F)cc3)c12`, the remaining signal was 0.6% (RPS6KA2 N-terminal kinase domain; cell-free assay, inhibitor; 20 µM).
`CCCOc1ccc(OC)c(F)c1C(=O)c1ccc(C(=O)N[C@@H]2CNC[C@H]2NC(=O)c2ccc3[nH]ncc3c2)cc1` gave a remaining activity of 6% (RPS6KA2; enzyme activity, inhibitor; 10 µM).
The remaining binding of `CO[C@@H](C)c1c(Nc2ccc([C@H](N(C)C(=O)C3CCS(=O)(=O)CC3)C(F)(F)F)cc2)cnc2cc(Cl)nn12` is reported as 79% (RPS6KA2 C-terminal kinase domain; cell-free assay, competition with immobilised ligand; 1 µM).
`c1cnn2ncc(-c3ccnc(N4CCC45COC5)n3)c2c1` gave a remaining binding of 95% (RPS6KA2 N-terminal kinase domain; binding, competition with immobilised ligand; 1 µM).
`Cc1cc(NC(=O)c2cccc3cc(-c4cccc5[nH]nc(N)c45)ccc23)ccc1F` gave an activity vs control of 95% (RPS6KA2; enzyme activity, inhibitor; 0.1 µM).
With `Cc1ccc(C(=O)Nc2ccc(CN3CCN(C)CC3)c(C(F)(F)F)c2)cc1C#Cc1cnc2cccnn12` the remaining activity was 100% (RPS6KA2; enzyme activity, inhibitor; 23.5 nM).
With `CN(C)c1ncc(F)c(-c2cnn3ncccc23)n1` the remaining binding was 100% (RPS6KA2 N-terminal kinase domain; binding, competition with immobilised ligand; 1 µM).
The remaining binding of `CCS(=O)(=O)c1cc2cc(C[C@](O)(CC(C)(C)c3ccc(F)cc3C(N)=O)C(F)(F)F)[nH]c2cn1` is reported as 100% (RPS6KA2 N-terminal kinase domain; cell-free assay, competition with immobilised ligand; 1 µM).
For `Cc1cnn2ncc(-c3ccnc(N(C)C)n3)c2c1`, the remaining binding was 85% (RPS6KA2 N-terminal kinase domain; binding, competition with immobilised ligand; 1 µM).
`NS(=O)(=O)c1cc(NC(=O)C2(c3ccccc3Cl)CC2)ccc1Oc1cccc(Cl)c1` has a remaining binding of 100% (RPS6KA2 C-terminal kinase domain; cell-free assay, competition with immobilised ligand; 1 µM).
